High-throughput results (PubChem)
The full list was thinned out, with hits kept by preference.
STK33 kinase inh: blocks human STK33 kinase activity | Q9BYT3 | purified STK33, MBP phosphorylation, ADP-Glo luminescence | inhibition, % at 10 µM | 320,000 tested, 0.073% active | AID 2661;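 active = inhibition at or above 25%, using the most active replicate where run in duplicate; inactive = inhibition below 25%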
CDK5 inh: inhibitors of human CDK5/p35 kinase | Q00535+Q15078 | 330,000 tested, 0.01% active | inhibition, % at 10 µM | Recombinant CDK5/p35, ADP-Glo luminescence, 60 min;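 active = highest replicate inhibition of at least 50% and at least 75% of replicates reaching 50%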
Target sequence (Q00535 whole entry, looked up): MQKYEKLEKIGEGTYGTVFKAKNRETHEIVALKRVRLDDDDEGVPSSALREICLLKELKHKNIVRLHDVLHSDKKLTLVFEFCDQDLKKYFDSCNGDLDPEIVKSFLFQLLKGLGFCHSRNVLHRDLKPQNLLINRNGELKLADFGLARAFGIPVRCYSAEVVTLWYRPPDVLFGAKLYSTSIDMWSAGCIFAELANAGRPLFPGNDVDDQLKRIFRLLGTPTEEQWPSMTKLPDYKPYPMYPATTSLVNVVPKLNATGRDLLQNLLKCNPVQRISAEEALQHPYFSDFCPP
Target sequence (Q15078 whole entry, looked up): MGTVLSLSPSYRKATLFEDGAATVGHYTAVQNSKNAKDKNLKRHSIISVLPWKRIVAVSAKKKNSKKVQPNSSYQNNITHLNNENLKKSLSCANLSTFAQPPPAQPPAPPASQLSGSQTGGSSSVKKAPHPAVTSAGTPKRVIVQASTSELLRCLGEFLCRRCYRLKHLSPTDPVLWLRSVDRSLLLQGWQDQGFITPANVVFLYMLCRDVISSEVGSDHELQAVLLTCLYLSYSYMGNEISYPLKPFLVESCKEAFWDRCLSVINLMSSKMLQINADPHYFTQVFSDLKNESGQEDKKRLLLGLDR
GSK3B inh: blocks human GSK3beta kinase activity; P49841; GST-GSK3beta kinase, ADP-Glo luminescence, 60 min; hits give low values; activity score (negative = inhibition), % at 10 µM; 300,000 tested, 0.038% active; AID 2097;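 active = more than half of replicate wells score below -50%, meaning over 50% inhibition versus plate controls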
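Test system: GST-fused GSK3beta enzyme, cell-free | Quantity: 1.6 ng GST-GSK3beta enzyme per well | Reagent: 25 µM ATP with peptide substrate | Schedule: 60 min enzyme reaction, room temperature | Signal: Luminescent ADP-Glo measurement of ADP formed | Read-out basis: Score relative to plate controls | Control set: DMSO and 20 µM GW8510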
DYRK1A inh: blocks rat Dyrk1A kinase activity; ADP-Glo luminescence, NFATc1 peptide; inhibition, % at 12.5 µM; 310,000 tested, 0.43% active; AID 504441; in the data active = inhibition above about 50%
GSK3A inh: human GSK-3 alpha kinase inhibition. P49840. ADP-Glo luminescence, 60 min. inhibition, % at 10 µM. 320,000 tested, 0.1% active. AID 2650;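 active = more than half of replicates show inhibition above 20%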;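 also: GST-tagged GSK-3 alpha with peptide substrate and 25 µM ATP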
Dyrk1A artifact: counter-screen for Dyrk1A inhibitors: ADP-Glo luciferase artifacts | shares compounds with DYRK1A inh | ADP-Glo luciferase artifact assay, no Dyrk1A, luminescence | AC50, µM (titrated, usually from 12 µM) | 1,300 tested, under 10 active;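 active = fitted half-maximal dose AC50 no more than ten times the top valid tested dose, with luminescence dropping as dose rises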
A number is an active result; i = inactive; nt = not tested or not shown.

SMILES	STK33 kinase inh	CDK5 inh	GSK3B inh	DYRK1A inh	GSK3A inh	Dyrk1A artifact
Oc1[nH]c2ccccc2c1N=NC(=S)N1CCOCC1	i	i	i	i	i	nt
O=[N+]([O-])c1ccc(S(=O)(=O)NN=Cc2ccc(Cl)c(Cl)c2)cc1	nt	i	nt	i	nt	nt
COc1ccc(/C=N/NC(=O)c2cc3cc(OC)c(OC)cc3[nH]2)cc1	i	i	i	i	i	nt
CN(CCc1ccccc1)C(=O)c1ccc(NC(=O)Cc2ccc(NC(=O)C3CCCN(C(=O)CCc4ccccc4)C3)cc2)cc1 (stereo unspecified)	nt	i	nt	i	nt	nt
COc1ccc(-c2cnnc(N/N=C/c3ccc(O)c(O)c3)n2)cc1	i	i	i	68	i	i
CC(C)c1nnc(NC(=O)Cn2nc(-c3ccc4c(c3)OCCO4)ccc2=O)s1	i	i	i	58	i	i
NNc1nc2c(Cl)ccc(Cl)c2s1	i	i	i	57	i	i
CCCc1nc2c(=O)n(C)c(=O)nc-2n(C)n1	nt	i	nt	65	nt	i
CCNc1ncnc2c1cnn2C1CCCCO1 (stereo unspecified)	nt	i	nt	i	nt	nt
COc1ccc(/C=C2\SC(N3CCc4ccccc4C3)=NC2=O)cc1	i	i	i	70	i	i
CC1Cc2ccccc2N1c1ncnc2nc[nH]c12 (stereo unspecified)	i	i	i	72	i	i
COC1OC(O)C(NC(=O)C(F)(F)F)CC1O (stereo unspecified)	nt	i	nt	nt	nt	nt
COc1ccccc1C1CCN(c2cc(O)ccc2[N+](=O)[O-])CC1	i	i	i	53.5	i	i
CCn1c(SCC(=O)NC2CCCC2)nnc1-c1ccncc1	i	i	i	i	i	nt
COc1ccc2nc3cc(Cl)ccc3c(Nc3ccc(O)c(CN4CCN(C)CC4)c3)c2c1	nt	i	nt	61.7	nt	i
CC(C)(C)C1=Nn2c(nnc2-c2ccccc2F)SC1	i	i	i	51.7	i	i
COc1ccc(/C=c2\s/c(=C\C(=O)C(C)(C)C)[nH]c2=O)cc1O	i	i	i	63.5	63.2	i
O=C(Cc1c(F)cccc1Cl)Nc1nc2ccccc2s1	i	i	i	51	i	i
Cc1cccc(CNc2ncnc3ccc(-c4ccoc4)cc23)c1	i	i	nt	66	i	i
Cc1ccc(S(=O)(=O)/N=C2\C=C(NS(=O)(=O)c3ccccc3)C(=O)c3ccccc32)c(C)c1	nt	i	nt	i	nt	nt
O=C1NC(Cc2ccc(O)cc2)c2nc3ccc(Br)cc3c(=O)n2-c2ccc(Cl)cc21 (stereo unspecified)	i	nt	nt	nt	i	nt
CC(=O)c1sc(NC(=O)c2ccco2)nc1-c1ccccc1	i	i	i	i	i	nt
COc1ccc(-c2coc3cc(O)ccc3c2=O)cc1O	i	i	i	56.5	i	i
COc1ccc2c3c(ccc2c1)C(=O)/C(=C/O)CC3	nt	i	nt	62.5	nt	i
NC(=O)CC(NC(=O)c1cccc(Br)c1)c1ccc(N2CCN(c3ccccn3)CC2)c([N+](=O)[O-])c1 (stereo unspecified)	i	i	i	54	i	i
SMILES	STK33 kinase inh	CDK5 inh	GSK3B inh	DYRK1A inh	GSK3A inh	Dyrk1A artifact
Nc1cccnc1Oc1ccccc1F	i	i	i	i	i	nt
O=[N+]([O-])c1cc(/C=N/O)ccc1N1CCCC1	i	i	-52	50	nt	i
CCOc1ccc(/C=C2\SC(=S)N(C)C2=O)cc1OC	i	nt	i	nt	i	nt
O=C(O)c1ccc(N=NNc2cccc([N+](=O)[O-])c2)cc1	i	i	i	i	i	nt
CC(C)(C)NC(=O)C(=O)NC(=O)c1c(F)cccc1Cl	i	i	i	63.2	i	i
CCc1nc(Nc2cccc(O)c2)c2oc3ccccc3c2n1	i	i	i	62	i	i
O=C(O)c1ccc(-c2ccc(/C=N/Nc3ccc([N+](=O)[O-])cc3)o2)cc1	i	i	i	i	i	nt
Cc1[nH]c2ccccc2c1C1=CC(=O)C=CC1=O	nt	i	nt	i	nt	nt
Cc1cc(=O)oc2cc(O)cc(OCc3ccccc3)c12	nt	i	nt	i	nt	nt
C=CCOC(=O)C1=C(C)NC(=O)NC1c1ccc(Cl)cc1 (stereo unspecified)	i	i	i	67	i	i
O=c1[nH]c(/C=C2\C=Nc3ccccc32)c(O)n1Cc1ccccc1F	i	i	i	i	i	nt
Cc1sc(NC(=O)c2ccco2)nc1-c1ccccc1	i	i	i	52.2	i	i
COc1ccc(NC(=O)CCN(c2ccc(OC)cc2)S(=O)(=O)c2ccc(C)c(C)c2)cc1	nt	i	nt	i	nt	nt
O=c1cc(-c2ccccc2Cl)oc2c(NS(=O)(=O)c3ccccc3C(F)(F)F)ccc(O)c12	i	i	i	59.1	i	i
COc1ccc2cc(C(=O)N/N=C/c3cc(OC)c(OC)c(OC)c3)[nH]c2c1	i	i	i	53.9	i	i
COc1ccc(-c2cnnc(N/N=C/c3ccc(O)cc3)n2)cc1	i	i	i	i	i	nt
CCOC(=O)C(Cc1c[nH]c2cc([N+](=O)[O-])ccc12)(NC(C)=O)C(=O)OCC	nt	i	nt	i	nt	nt
COc1ccc2nc(C)c3c(c2c1)OC(C(C)(Cl)Br)C3 (stereo unspecified)	i	i	i	79.1	i	i
c1ccc(-c2nnc(-c3ccccc3)c(-c3c[nH]c4ccccc34)n2)cc1	i	i	i	i	i	nt
CC(=O)OC1C=CCC2C(=O)c3cccc(O)c3C(O)C12 (stereo unspecified)	nt	i	nt	i	nt	nt
COc1cc(/C=C2\SC(=O)NC2=O)ccc1Oc1ccc([N+](=O)[O-])cc1[N+](=O)[O-]	i	i	i	77	i	i
Cn1c(C(=O)N2CCN(c3ncccn3)CC2)cc2c(=O)n(C)c3ccccc3c21	i	i	i	i	nt	nt
Oc1[nH]c2ccc(Br)cc2c1N=NC(=S)N1CCOCC1	i	i	i	63	i	i
NC(N)=NCCCS(=O)(=O)Nc1ccc(Nc2c3ccccc3nc3cc([N+](=O)[O-])ccc23)cc1	nt	i	nt	i	nt	nt
O=C(Nc1ccc(Cl)cc1)c1csc(-c2ccncc2)n1	i	i	i	51	i	i
SMILES	STK33 kinase inh	CDK5 inh	GSK3B inh	DYRK1A inh	GSK3A inh	Dyrk1A artifact
CCOc1ccccc1C(=O)NCC(=O)NCCSc1ccc(Br)cc1	nt	i	nt	i	nt	nt
COc1ccc(Nc2ncnc3nc[nH]c23)cc1OC	i	i	i	50.2	i	i
COc1cc(NCCCn2ccc(NC(=O)OCc3ccccc3)nc2=O)cc(OC)c1OC	nt	i	nt	i	nt	nt
COc1ccc(/C=C/C(=O)O)cc1	nt	i	nt	62	nt	i
CCc1nc(Nc2ccncc2)c2oc3ccccc3c2n1	i	i	i	i	i	nt
CCn1c2ccccc2c2nc3ccccc3nc21	i	i	i	i	i	nt
O=C(Nc1nc(-c2ccc3c(c2)OCCO3)cs1)c1ccco1	i	i	i	73.4	i	i
CCN(CC(=O)Nc1ccc2c(c1)OCCO2)C(=O)C(C)Oc1ccc(F)cc1 (stereo unspecified)	nt	i	nt	nt	nt	nt
N#Cc1c(-c2ccc(Cl)cc2)n(O)c2ccccc12	nt	i	nt	i	nt	nt
